Assay results as given in ChEMBL document CHEMBL4602711, “Catching a Moving Target: Comparative Modeling of Flaviviral NS2B-NS3 Reveals Small Molecule Zika Protease Inhibitors” (ACS Med Chem Lett, 2020).
Calls of active or inactive are those of the source.

How the values were obtained:
[1] = Inhibition of N-terminal His6-tagged DENV2 NS2B-NS3 protease using Boc-Gly-Lys-Arg-AMC33 as substrate measured for 600 secs by fluorescence based assay; set-up: species or system dengue virus type 2
Method in brief: (§1)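 Ki values were obtained by fluorescence-based protease assays, only for ligands below the 50 μM inhibition cutoff. The commercially available racemic mixtures were tested.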

[2] = biological target: Nonstructural protein 3 (Zika virus) (UniProt A0A024AXB9); test: Inhibition of Zika virus NS2B-NS3 protease at <50 uM using Bz-Nle-Lys-Lys-Arg-AMC as substrate preincubated for 10 mins followed by substrate addition and measured for 70 secs by fluorophotometric analysis
dengue virus type 2 = test: Inhibition of N-terminal His6-tagged DENV2 NS2B-NS3 protease at<50 uM using Boc-Gly-Lys-Arg-AMC33 as substrate measured for 600 secs by fluorescence based assay
Genome polyprotein = Genome polyprotein (West Nile virus, UniProt P06935); test: Inhibition of C-terminal His6-tagged West Nile virus NS2B (52 to 96 residues)-G4SG4-NS3 (1 to 184 residues) expressed in Escherichia coli BL21(DE3) cells using Boc-Gly-Lys-Arg-AMC33 as substrate measured for 600 secs by fluorescence based assay; method in brief: as §1
Nonstructural protein 3 = Nonstructural protein 3 (Zika virus, UniProt A0A024AXB9); test: Inhibition of Zika virus NS2B-NS3 protease using Bz-Nle-Lys-Lys-Arg-AMC as substrate preincubated for 10 mins followed by substrate addition and measured for 70 secs by fluorophotometric analysis; method in brief: as §1
[3] = biological target: Genome polyprotein (West Nile virus) (UniProt P06935); test: Inhibition of C-terminal His6-tagged West Nile virus NS2B (52 to 96 residues)-G4SG4-NS3 (1 to 184 residues) expressed in Escherichia coli BL21(DE3) cells at <50 uM using Boc-Gly-Lys-Arg-AMC33 as substrate measured for 600 secs by fluorescence based assay
Sequence of Genome polyprotein (West Nile virus) (P06935 whole entry, the tested form may be a part): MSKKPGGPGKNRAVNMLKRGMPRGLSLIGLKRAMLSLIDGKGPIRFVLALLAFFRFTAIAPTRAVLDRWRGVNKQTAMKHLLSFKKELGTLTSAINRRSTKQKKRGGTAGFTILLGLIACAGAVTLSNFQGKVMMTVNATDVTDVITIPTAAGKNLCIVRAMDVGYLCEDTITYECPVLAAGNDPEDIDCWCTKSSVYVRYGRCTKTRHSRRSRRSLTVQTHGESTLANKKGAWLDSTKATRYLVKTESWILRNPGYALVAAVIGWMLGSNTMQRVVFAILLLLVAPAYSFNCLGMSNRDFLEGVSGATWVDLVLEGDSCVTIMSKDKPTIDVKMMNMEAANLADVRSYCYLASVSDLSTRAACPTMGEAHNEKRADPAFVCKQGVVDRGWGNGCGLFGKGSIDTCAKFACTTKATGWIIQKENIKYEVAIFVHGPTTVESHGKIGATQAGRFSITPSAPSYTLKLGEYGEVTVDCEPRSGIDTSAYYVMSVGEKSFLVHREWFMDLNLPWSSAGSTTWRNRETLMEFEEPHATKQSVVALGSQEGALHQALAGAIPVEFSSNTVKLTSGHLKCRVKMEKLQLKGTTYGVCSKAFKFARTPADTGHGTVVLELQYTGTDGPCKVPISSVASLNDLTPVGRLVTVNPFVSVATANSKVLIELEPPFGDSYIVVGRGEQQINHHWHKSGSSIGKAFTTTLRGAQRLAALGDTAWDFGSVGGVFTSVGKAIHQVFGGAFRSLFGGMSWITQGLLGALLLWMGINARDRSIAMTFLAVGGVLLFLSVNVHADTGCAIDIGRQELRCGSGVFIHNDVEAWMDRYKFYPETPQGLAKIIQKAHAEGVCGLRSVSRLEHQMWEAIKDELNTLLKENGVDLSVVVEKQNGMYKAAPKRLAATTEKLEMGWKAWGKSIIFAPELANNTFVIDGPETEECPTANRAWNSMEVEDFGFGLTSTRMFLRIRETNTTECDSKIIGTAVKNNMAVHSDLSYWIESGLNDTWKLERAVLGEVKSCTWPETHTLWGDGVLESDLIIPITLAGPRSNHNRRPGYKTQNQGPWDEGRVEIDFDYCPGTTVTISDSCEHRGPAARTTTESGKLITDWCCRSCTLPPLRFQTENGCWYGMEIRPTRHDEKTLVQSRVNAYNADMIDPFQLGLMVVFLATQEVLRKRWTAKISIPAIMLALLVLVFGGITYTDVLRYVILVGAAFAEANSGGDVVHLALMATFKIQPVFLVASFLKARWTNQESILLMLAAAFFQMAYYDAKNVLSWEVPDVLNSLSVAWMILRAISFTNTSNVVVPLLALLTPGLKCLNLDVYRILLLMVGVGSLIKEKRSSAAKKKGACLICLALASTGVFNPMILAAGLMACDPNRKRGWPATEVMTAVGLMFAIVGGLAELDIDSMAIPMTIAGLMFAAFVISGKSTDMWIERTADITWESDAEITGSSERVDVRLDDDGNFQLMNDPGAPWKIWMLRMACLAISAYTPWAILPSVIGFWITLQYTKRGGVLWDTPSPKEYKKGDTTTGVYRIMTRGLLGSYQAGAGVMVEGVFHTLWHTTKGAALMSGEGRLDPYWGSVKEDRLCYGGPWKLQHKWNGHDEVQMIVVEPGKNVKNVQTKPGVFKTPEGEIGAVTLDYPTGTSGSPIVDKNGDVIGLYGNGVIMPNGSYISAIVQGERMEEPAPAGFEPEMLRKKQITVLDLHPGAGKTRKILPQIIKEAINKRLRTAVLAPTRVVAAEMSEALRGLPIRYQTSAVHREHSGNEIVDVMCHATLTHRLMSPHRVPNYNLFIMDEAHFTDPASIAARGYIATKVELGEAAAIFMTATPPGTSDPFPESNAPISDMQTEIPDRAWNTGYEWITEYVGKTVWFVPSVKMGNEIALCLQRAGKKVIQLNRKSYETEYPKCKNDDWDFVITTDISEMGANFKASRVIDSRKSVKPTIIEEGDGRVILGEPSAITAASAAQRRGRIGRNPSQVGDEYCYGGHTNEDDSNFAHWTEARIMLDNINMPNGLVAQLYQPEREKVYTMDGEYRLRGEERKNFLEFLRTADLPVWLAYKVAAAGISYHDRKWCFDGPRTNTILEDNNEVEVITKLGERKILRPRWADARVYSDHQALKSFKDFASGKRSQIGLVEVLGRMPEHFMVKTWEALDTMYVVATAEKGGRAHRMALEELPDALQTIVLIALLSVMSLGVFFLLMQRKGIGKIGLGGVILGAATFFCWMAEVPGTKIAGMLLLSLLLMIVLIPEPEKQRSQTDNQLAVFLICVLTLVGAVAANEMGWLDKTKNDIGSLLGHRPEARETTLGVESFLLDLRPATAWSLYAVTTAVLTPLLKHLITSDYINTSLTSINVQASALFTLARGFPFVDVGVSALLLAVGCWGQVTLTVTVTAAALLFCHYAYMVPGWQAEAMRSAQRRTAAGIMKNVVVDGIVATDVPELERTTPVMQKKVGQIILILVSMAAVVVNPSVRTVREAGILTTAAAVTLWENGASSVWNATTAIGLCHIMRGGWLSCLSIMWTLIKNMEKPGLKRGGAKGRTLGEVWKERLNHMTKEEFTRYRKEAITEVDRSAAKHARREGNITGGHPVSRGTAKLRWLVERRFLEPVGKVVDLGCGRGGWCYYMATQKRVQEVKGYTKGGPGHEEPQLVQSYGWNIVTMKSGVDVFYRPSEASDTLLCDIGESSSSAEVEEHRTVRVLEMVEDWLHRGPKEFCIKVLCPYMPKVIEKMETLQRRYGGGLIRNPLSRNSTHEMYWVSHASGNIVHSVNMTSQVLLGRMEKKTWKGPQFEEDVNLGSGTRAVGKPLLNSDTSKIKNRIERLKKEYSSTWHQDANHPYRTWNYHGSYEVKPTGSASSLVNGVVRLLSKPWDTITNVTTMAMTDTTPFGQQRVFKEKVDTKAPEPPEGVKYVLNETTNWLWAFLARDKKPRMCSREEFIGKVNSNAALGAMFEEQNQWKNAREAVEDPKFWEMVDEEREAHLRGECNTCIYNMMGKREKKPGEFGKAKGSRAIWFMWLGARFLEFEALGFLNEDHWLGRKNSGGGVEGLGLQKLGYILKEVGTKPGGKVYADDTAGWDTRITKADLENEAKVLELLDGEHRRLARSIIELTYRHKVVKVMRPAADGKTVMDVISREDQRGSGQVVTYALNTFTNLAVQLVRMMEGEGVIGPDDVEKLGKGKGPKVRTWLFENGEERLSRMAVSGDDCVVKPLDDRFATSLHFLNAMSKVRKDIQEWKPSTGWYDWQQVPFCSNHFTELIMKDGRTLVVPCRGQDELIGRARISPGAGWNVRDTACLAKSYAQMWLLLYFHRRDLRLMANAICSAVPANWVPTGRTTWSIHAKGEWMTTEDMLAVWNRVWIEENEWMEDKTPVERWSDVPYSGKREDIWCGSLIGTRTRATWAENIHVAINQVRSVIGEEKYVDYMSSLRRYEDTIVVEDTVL

Sequence of Nonstructural protein 3 (Zika virus) (A0A024AXB9 as listed by the source): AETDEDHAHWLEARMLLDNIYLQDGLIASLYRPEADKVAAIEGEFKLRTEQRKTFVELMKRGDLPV
Sequence of Nonstructural protein 3 (A0A024AXB9 whole entry, the tested form may be a part): as the sequence (A0A024AXB9 as listed by the source) above
Sequence of Genome polyprotein (P06935 1371-1501 limits assumed): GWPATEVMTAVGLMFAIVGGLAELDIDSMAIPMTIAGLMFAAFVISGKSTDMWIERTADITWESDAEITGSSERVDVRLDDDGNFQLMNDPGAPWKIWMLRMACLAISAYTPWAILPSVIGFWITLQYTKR
Sequence of Genome polyprotein (P06935 1502-2120 limits assumed): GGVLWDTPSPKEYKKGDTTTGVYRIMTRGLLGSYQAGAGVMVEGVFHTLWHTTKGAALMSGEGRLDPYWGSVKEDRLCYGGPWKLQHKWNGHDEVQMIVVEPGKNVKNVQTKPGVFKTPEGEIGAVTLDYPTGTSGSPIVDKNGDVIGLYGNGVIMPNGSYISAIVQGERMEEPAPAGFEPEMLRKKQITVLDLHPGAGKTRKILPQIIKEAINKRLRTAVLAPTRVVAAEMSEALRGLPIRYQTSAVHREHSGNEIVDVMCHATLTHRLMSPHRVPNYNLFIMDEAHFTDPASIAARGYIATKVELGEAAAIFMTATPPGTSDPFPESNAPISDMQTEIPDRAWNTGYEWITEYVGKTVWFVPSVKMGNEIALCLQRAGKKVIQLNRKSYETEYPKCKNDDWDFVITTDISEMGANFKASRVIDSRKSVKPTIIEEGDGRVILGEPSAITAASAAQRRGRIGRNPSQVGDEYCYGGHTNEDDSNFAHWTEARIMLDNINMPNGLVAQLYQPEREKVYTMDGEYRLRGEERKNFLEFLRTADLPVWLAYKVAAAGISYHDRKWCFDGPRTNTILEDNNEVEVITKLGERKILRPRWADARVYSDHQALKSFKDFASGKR

Ki [1] [µM] | inhibition [2] | inhibition (dengue virus type 2) | Ki (Genome polyprotein) [µM] | Ki (Nonstructural protein 3) [µM] | inhibition [3] | Structure (SMILES)
0.09 | Active | Active | 25.5 | 2.3 | Active | Cc1ccc(C(=O)NCC(O)CN2CCCC2)cc1OCCN (stereo not given)
– | Active | – | 7.4 | 11.5 | Active | COc1cc(CN2CC(O)C2)ccc1OCC(O)CN1CCC(O)CC1 (stereo not given)
